Screens as filed in PubChem BioAssay.
Shown are actives, neighbours in structure and some others; about 2.9% of the full set was active somewhere.
SIRT5 inh – SIRT5 desuccinylase inhibitors, primary screen, biochemical, fluorescence imaging, single point, set 5; inhibition, % at 15 µM; NAD-dependent protein deacylase sirtuin-5, mitochondrial (Homo sapiens), Q9NXA8; Purified SirT5, succinyl-peptide AMC, trypsin-coupled fluorescence; 330,000 compounds, 1.1% hits; in the data active = inhibition above about 15%
Target sequence (Q9NXA8 whole entry, looked up): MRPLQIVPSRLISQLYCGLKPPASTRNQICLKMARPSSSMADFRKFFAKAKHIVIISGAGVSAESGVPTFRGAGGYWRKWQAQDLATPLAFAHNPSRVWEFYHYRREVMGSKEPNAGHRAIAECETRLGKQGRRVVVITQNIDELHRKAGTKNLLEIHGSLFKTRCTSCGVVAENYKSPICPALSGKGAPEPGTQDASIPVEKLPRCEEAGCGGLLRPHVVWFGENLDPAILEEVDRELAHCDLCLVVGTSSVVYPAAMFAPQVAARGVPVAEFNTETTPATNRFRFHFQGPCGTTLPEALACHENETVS
E-sel inducer – E-selectin induction in HUVECs, primary screen, imaging, HUVEC, immunofluorescence imaging, single point; P16581; activation, % at 7.58 µM; normalized: neutral wells 0, TNF-alpha wells 100; AID 686992, 2013; 260,000 compounds, 0.37% hits;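 active = mean E-selectin-positive cell signal at least 10% of the positive control, reached in at least 60% of replicates, without over 20% cell loss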
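Test system – human umbilical vein endothelial cells (HUVEC), E-selectin induction · Input – 3,000 HUVEC seeded per well · Buffer or medium – EGM-2, gelatin · Compound dosing – single-point compound dose · Detection – immunofluorescence imaging · Measure – percent E-selectin-positive cells · Controls – TNF-alpha high, DMSO low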
DENV2 CPE – inhibitors of DENV2 cytopathic effect, primary screen, cell-based, plate reader, single concentration | CPE inhibition, % at 9.99 µM | 350,000 compounds, 1.7% hits | AID 651640, 2012 | DENV2-infected cells, cytopathic effect rescue; in the data active = CPE inhibition above about 20%, passing the limit was not always enough; tested in BHK-21 cells;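 note: 0% = median of neutral control wells and 100% = median of positive control wells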
* marks the source's active call; other numbers are inactive results; ? = inconclusive; nt = not tested or not shown; + = active, no number; ! = a repeat was not active.

SMILES	SIRT5 inh	E-sel inducer	DENV2 CPE
O=C(NCc1ccccn1)C1CCN(S(=O)(=O)c2ccccc2F)CC1	-5	-1	4
CCC(=O)NC(c1cccs1)c1cc([N+](=O)[O-])c2cccnc2c1O (stereo not drawn)	24*	2	-11
Cc1ccc(-c2cnc3c(c2)C(=O)N([C@@H](C)CO)C[C@@H](C)[C@H](CN(C)C(=O)Cc2ccccc2)O3)cc1	3	0	-6
Cc1c(CNCCc2ccccc2Cl)c(C(=O)O)c(C)n1-c1ccccc1	2	nt	-3
COc1ccc(CCNS(=O)(=O)c2ccc3c(c2)NC(=O)CO3)cc1OC	-2	0	-3
C[C@@H]1CN([C@@H](C)CO)C(=O)c2cc(C#CC(C)(C)O)cnc2O[C@H]1CN(C)Cc1cncnc1	0	0	64*
C[C@H](CO)N1C[C@H](C)[C@H](CN(C)S(=O)(=O)c2ccccc2)Oc2ncc(/C=C/c3ccccc3)cc2C1=O	-3	0	?
C[C@@H]1CN([C@@H](C)CO)C(=O)c2cccc(NS(=O)(=O)c3ccc(F)cc3)c2O[C@@H]1CN(C)Cc1ccc(C(=O)Nc2ccccc2N)cc1	0	12	-7
Cc1ccc([C@@H]2CC=C(C(=O)O)[C@H](c3ccc(C(C)(C)C)cc3)N2S(=O)(=O)c2ccc(C)cc2)cc1	7	0	?
Cn1cnc(S(=O)(=O)N2CC[C@@H]3[C@@H](CO)Nc4ccc(-c5ccc(F)cc5)cc4[C@@H]32)c1	0	0	20
CS(=O)(=O)N1[C@H](C#N)[C@@H](c2ccccc2-c2ccccc2F)[C@H]1CO	-7	0	14
C[C@H]1CN([C@@H](C)CO)C(=O)Cc2cc(NS(=O)(=O)c3ccc(F)cc3)ccc2O[C@H]1CN(C)Cc1ccc(Oc2ccccc2)cc1	9	0	1
COC(=O)N(C)C[C@H]1OCc2ccccc2-c2c(n(C)c3ccccc23)C(=O)N([C@@H](C)CO)C[C@@H]1C	18*	0	3
COc1ccc([C@H]2CC(=O)C=C(c3ccc(SC)cc3)C2)cc1OC	-4	0	0
COc1ccc(S(=O)(=O)N(C)C[C@@H]2Oc3ccc(NC(=O)Nc4ccc(F)cc4)cc3CC(=O)N([C@H](C)CO)C[C@H]2C)cc1	nt	0	0
O=C(Nc1ccc(Cl)c([N+](=O)[O-])c1)c1ccco1	-7	nt	?
CO[C@@H]1CN(C)C(=O)c2cc(NC(=O)C3CCC3)ccc2OC[C@H](C)N(Cc2ccncc2)C[C@@H]1C	-4	0	7
COc1ccccc1NC(=O)N1CCCCN2[C@@H](CO)[C@H](c3ccc(C#CC4CCCC4)cc3)[C@@H]2C1	17*	-1	-25
COc1ccc2c3c([nH]c2c1)[C@H](CO)N(Cc1ccccc1F)CC31CN(C(=O)C2CCC2)C1	11	-1	9
COc1ccc(S(=O)(=O)N(C)C[C@@H]2Oc3ccc(NC(=O)CCC(F)(F)F)cc3CC(=O)N([C@H](C)CO)C[C@H]2C)cc1	2	2	2
COc1ccc(N2CCN(CC(=O)Nc3cccc(S(=O)(=O)N4CCOCC4)c3)CC2)cc1	15*	nt	-10
Cn1cnc(S(=O)(=O)N2CC[C@@H]3[C@H](CO)Nc4ccc(C#Cc5ccccc5)cc4[C@@H]32)c1	-2	1	nt
COC(=O)c1noc(C)c1-c1ccnn1C(=O)c1ccc(C)cc1	nt	29*	2
CCCCc1c(-c2ccccc2OC)ncn1CCc1ccccc1OC	5	0	-6
CCC1(c2ccc(F)cc2)NC(=O)NC1=O (stereo not drawn)	-4	0	5
SMILES	SIRT5 inh	E-sel inducer	DENV2 CPE
CCCNC(=O)N1CC2(CCN(CC3CCCC3)CC2)c2c([nH]c3cc(OC)ccc23)[C@@H]1CO	3	0	30*
CC1Cc2ccccc2N1CC(=O)Nc1ccc2c(c1)OCCCO2 (stereo not drawn)	-2	0	1
C[C@H](CO)N1C[C@H](C)[C@H](CN(C)Cc2ccncc2)Oc2ccc(NC(=O)CCC(F)(F)F)cc2CC1=O	-4	314*	0
O=C(Nc1ccccc1)N[C@H]1CC[C@@H](CCNS(=O)(=O)c2cccc(F)c2)O[C@H]1CO	-4	0	-2
C[C@@H]1CN([C@H](C)CO)S(=O)(=O)c2ccc(-c3ccccc3F)cc2O[C@H]1CN(C)Cc1ccncc1	7	0	29*
C[C@H](CO)N1C[C@H](C)[C@H](CN(C)CC2CCCCC2)Oc2ccc(NC(=O)Nc3ccc4c(c3)OCO4)cc2CC1=O	1	1	34*
CCN1/C(=C\C(=S)Nc2ccccc2)Sc2ccccc21	1	0	-3
COc1ccc(S(=O)(=O)Nc2ccc3c(c2)C(=O)N([C@@H](C)CO)C[C@@H](C)[C@@H](CN(C)S(=O)(=O)c2ccc(F)cc2)OCCCC[C@H](C)O3)cc1	16*	0	-1
CC(C)(C)c1ccc(NC(=O)NC2CCCc3ccccc32)cc1 (stereo not drawn)	-3	1	39*
CCc1ccc(NC(=O)N(CCCN2CCOCC2)Cc2cccs2)cc1	-2	4	34*
C[C@H](CO)N1C[C@H](C)[C@@H](CN(C)Cc2ccccc2)Oc2c(NC(=O)C3CC3)cccc2C1=O	-1	102*!	14
CCc1cccc(NC(=O)CSc2nnc(Cc3ccc(OC)cc3)c(=O)[nH]2)c1	0	0	11
O=S(=O)(Nc1ccc(S(=O)(=O)N2CCCCCC2)cc1)c1cccs1	-2	nt	10
CC(=O)c1cc(C(C)=O)c(C)nc1C	-6	nt	0
COCC(=O)N1[C@H](C#N)[C@H](c2ccccc2-c2cccc(F)c2)[C@H]1CO	24*	0	-4
O=C(COC(=O)c1ccc2c(c1)OCO2)NC1CCCCC1	-3	nt	21*
C[C@@H]1CN([C@H](C)CO)C(=O)c2cccc(NS(=O)(=O)c3ccccc3)c2O[C@@H]1CN(C)C(=O)Nc1ccccc1	0	nt	2
CCCCNc1c([N+](=O)[O-])ncn1C	2	2	0
Cc1ccc(S(=O)(=O)N2CCN(C(=O)COC(=O)c3cccnc3Cl)CC2)c(C)c1	2	nt	?
CC(C)NC(=O)N(C)C[C@@H]1Oc2ccc(NC(=O)CCCN(C)C)cc2C(=O)N([C@@H](C)CO)C[C@@H]1C	-3	-17	5
